The values that follow come from ChEMBL document CHEMBL1143388 (Bioorg Med Chem, 2009).

The structures appear in SMILES notation.

As a reminder, the Ki is the equilibrium dissociation constant of an inhibitor or competing ligand from its target. A higher Ki goes with lower affinity. One may read the Emax as the greatest response seen or fitted, relative to the assay's reference. As a reminder, the EC50 is the concentration needed to bring the measured effect to its halfway point.

Assay [1] has as its target Mu-type opioid receptor (Rattus norvegicus, UniProt P33535). Put plainly: Binding affinity to rat MOPR expressed in CHO cells. It is filed as cell-based. The gist of the method:
(§1)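 Competitive displacement of [3H]diprenorphine from membranes of CHO cells stably transfected with rat MOPR or mouse DOPR. Buffer: 50 mM Tris-HCl, pH 7.4, with 1 mM EGTA. Ki values were derived from inhibition curves. Each value is the mean of at least three independent experiments run in duplicate.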

The target of assay [2] is Delta-type opioid receptor (Mus musculus, UniProt P32300). Put plainly: Binding affinity to mouse DOPR expressed in CHO cells. It counts as cell-based. The gist of the method:
as §1

Assay [3] addresses T1, Kappa-type opioid receptor (Homo sapiens, UniProt P41145). Put plainly: Agonist activity at human KOPR expressed in CHO cells assessed as enhancement of [35S]GTPgammaS binding at 10 uM relative to U50488. It is filed as functional, cell-based.
Assay [4] deals with T1, Kappa-type opioid receptor. Put plainly: Agonist activity at human KOPR expressed in CHO cells assessed as enhancement of [35S]GTPgammaS binding. It counts as functional, cell-based. In general terms: GTPγS resists hydrolysis and so accumulates on activated G proteins.
Assay [5] has as its target T1, Kappa-type opioid receptor. Put plainly: Displacement of [3H]diprenorphine from human KOPR expressed in CHO cells. It is filed as cell-based. (Loss of bound radioactivity is the signal in a displacement assay; it reports binding, not function.)

Chain of Delta-type opioid receptor (P32300 whole entry): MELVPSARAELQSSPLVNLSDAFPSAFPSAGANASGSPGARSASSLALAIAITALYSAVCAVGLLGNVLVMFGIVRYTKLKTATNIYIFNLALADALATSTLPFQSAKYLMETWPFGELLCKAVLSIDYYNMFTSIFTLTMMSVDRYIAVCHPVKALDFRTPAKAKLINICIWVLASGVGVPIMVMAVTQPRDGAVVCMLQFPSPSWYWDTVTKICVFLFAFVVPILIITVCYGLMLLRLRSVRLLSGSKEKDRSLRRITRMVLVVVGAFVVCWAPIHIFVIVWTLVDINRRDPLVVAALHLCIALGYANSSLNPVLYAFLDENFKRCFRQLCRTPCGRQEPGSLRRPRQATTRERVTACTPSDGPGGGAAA
Chain of Mu-type opioid receptor (P33535 whole entry): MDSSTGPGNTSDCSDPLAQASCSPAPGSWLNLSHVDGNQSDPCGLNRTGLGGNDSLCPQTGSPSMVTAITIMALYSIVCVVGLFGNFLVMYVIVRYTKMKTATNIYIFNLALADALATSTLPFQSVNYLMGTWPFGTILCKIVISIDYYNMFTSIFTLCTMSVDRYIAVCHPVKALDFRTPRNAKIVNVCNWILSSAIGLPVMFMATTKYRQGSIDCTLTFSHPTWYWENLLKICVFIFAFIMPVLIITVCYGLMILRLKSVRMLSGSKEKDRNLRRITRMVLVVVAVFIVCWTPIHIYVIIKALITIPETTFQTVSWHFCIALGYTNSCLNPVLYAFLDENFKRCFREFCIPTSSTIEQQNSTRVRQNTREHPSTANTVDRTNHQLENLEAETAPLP
T1 sequence (P41145 whole entry): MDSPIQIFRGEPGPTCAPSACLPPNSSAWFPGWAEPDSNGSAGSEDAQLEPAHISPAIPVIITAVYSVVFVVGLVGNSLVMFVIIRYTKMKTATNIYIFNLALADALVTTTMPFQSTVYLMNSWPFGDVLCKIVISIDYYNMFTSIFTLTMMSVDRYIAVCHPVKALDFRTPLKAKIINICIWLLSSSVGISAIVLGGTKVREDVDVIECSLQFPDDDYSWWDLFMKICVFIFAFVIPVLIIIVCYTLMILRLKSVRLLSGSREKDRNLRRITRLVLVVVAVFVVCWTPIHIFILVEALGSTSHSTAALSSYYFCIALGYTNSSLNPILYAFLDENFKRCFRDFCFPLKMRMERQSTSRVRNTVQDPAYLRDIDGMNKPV

With `COC(=O)[C@@H]1C[C@H](OC(C)=O)C(=O)[C@H]2[C@@]1(C)CC[C@H]1C(=O)O[C@H](C(=O)c3cnccn3)C[C@]21C`, the Ki in assay [1] and in assay [2] was over 1000 nM in each case. Besides, the Emax in assay [3] was found to be 103%.
Regarding `CCOC(=O)[C@@H]1C[C@]2(C)[C@H]3C(=O)[C@@H](OC(C)=O)C[C@@H](C(=O)OC)[C@]3(C)CC[C@H]2C(=O)O1`, the Ki in assay [1] and in assay [2] was over 1000 nM throughout. For the same molecule, in assay [3], the Emax worked out at 94%.
Regarding `COC(=O)[C@@H]1C[C@H](OC(C)=O)C(=O)[C@H]2[C@@]1(C)CC[C@H]1C(=O)O[C@H](c3ccoc3Br)C[C@]21C`, the Ki in assay [1] and in assay [2] was over 1000 nM in each case.
Turning to `COC(=O)[C@@H]1C[C@H](OC(C)=O)C(=O)[C@H]2[C@@]1(C)CC[C@H]1C(=O)O[C@H](C(=O)O)C[C@]21C`, in assay [4], the EC50 was found to be 167 nM. Moreover, the Ki was over 1000 nM in assay [1], over 1000 nM in assay [2] and 55 nM in assay [5]. In addition, in assay [3], the Emax is 99%.
On to `C=Cc1occc1[C@@H]1C[C@]2(C)[C@H]3C(=O)[C@@H](OC(C)=O)C[C@@H](C(=O)OC)[C@]3(C)CC[C@H]2C(=O)O1`, for which the Ki in assay [1] and in assay [2] was over 1000 nM throughout. In addition, the Emax in assay [3] was found to be 120%.
As to `CCOC[C@@H]1C[C@]2(C)[C@H]3C(=O)[C@@H](OC(C)=O)C[C@@H](C(=O)OC)[C@]3(C)CC[C@H]2C(=O)O1`, the Ki in assay [1] and in assay [2] was over 1000 nM in each case.
`COC[C@@H]1C[C@]2(C)[C@H]3C(=O)[C@@H](OC(C)=O)C[C@@H](C(=O)OC)[C@]3(C)CC[C@H]2C(=O)O1`: the Ki in assay [1] and in assay [2] was over 1000 nM each time. For the same molecule, in assay [3], the Emax was 98%.
Regarding `COC(=O)[C@@H]1C[C@H](OC(C)=O)C(=O)[C@H]2[C@@]1(C)CC[C@H]1C(=O)O[C@H](C(=O)OC(C)C)C[C@]21C`, the Ki in assay [1] and in assay [2] was over 1000 nM in each case. The Emax in assay [3] was determined as 94%.
Consider `COC(=O)[C@@H]1C[C@H](OC(C)=O)C(=O)[C@H]2[C@@]1(C)CC[C@H]1C(=O)O[C@H](COC(C)=O)C[C@]21C`, for which the Ki in assay [1] and in assay [2] was over 1000 nM throughout. In assay [3], the Emax is 113%.
As to `COC(=O)[C@@H]1C[C@H](OC(C)=O)C(=O)[C@H]2[C@@]1(C)CC[C@H]1C(=O)O[C@H](C(=O)c3cccs3)C[C@]21C`, the Ki in assay [1] and in assay [2] was over 1000 nM throughout. Further, in assay [3], the Emax came out at 103%.
With `COC(=O)[C@@H]1C[C@]2(C)[C@H]3C(=O)[C@@H](OC(C)=O)C[C@@H](C(=O)OC)[C@]3(C)CC[C@H]2C(=O)O1`, the Ki in assay [1] and in assay [2] was over 1000 nM throughout. In addition, the Emax in assay [3] came to 99%.
In the case of `COC(=O)[C@@H]1C[C@H](OC(C)=O)C(=O)[C@H]2[C@@]1(C)CC[C@H]1C(=O)O[C@H]([C@H](O)c3ccco3)C[C@]21C`, the Ki in assay [1] and in assay [2] was over 1000 nM throughout. For the same molecule, the Emax in assay [3] came to 111%.
